From ChEMBL document CHEMBL3526015, “Metabolism of the c-Fos/activator protein-1 inhibitor T-5224 by multiple human UDP-glucuronosyltransferase isoforms” (Drug Metab Dispos, 2011) come the findings set out here.

Data set [1] deals with Liver microsome. Nature of the data set: Drug metabolism in pooled human liver microsomes assessed as T-5224 hydroxyl O-glucuronide formation at 10 uM after 10 mins by HPLC method. In kind it is ADME. Summed up:
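T-5224 at 10 μM incubated for 10 min at 37°C with UDPGA (2 mM) in pooled liver (0.5 mg protein/mL) or intestinal (0.25 mg protein/mL) microsomes. Buffer was 50 mM Tris-HCl pH 7.5 with 8 mM MgCl2 and alamethicin, after 5 min preincubation. Stopped with acetonitrile; glucuronides quantified by HPLC at 290 nm.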
(In general: Microsomes from liver hold many membrane-bound enzymes, among them those of drug oxidation.)

The nature of data set [2]: Drug metabolism in human intestinal microsomes assessed as T-5224 acyl O-glucuronide formation after 10 to 60 mins by HPLC method. Format: ADME, Intestine, Microsome. Summed up:
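Pooled liver microsomes (0.5 mg/mL) were incubated 10 min. Pooled intestinal microsomes (0.25 mg/mL) ran 10 min at T-5224 10–50 μM and 20 min at 1–5 μM. Buffer was 50 mM Tris-HCl pH 7.5 with 8 mM MgCl2, alamethicin and 2 mM UDPGA, at 37°C, in triplicate. Glucuronides G2/G3 were read by HPLC at 290 nm and fitted for Vmax/Km.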

Data set [3] concerns the target T1, UDP-glucuronosyltransferase 1A3 (Homo sapiens, UniProt P35503).
T1 sequence (P35503 whole entry): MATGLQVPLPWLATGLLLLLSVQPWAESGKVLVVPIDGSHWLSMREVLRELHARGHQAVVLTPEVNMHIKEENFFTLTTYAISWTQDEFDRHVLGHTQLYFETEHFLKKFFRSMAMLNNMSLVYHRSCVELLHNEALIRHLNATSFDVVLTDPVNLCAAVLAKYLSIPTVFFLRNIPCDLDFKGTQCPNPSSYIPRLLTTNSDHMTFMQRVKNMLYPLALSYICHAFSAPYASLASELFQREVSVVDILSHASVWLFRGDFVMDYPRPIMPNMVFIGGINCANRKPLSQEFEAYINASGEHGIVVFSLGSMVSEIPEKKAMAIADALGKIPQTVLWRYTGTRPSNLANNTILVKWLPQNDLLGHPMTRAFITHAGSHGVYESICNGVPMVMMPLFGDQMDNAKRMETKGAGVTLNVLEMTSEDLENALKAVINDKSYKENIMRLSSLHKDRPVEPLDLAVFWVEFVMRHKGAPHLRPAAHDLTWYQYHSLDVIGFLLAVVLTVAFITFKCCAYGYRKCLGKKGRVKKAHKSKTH
Nature of the data set: Substrate inhibition of human UGT1A3-mediated T-5224 hydroxyl O-glucuronide formation after 10 to 60 mins in presence of UDP-glucuronic acid by HPLC method. Format: ADME. Summed up: (§1)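 Recombinant human UGT1A1, UGT1A3 or UGT1A8 from baculovirus-infected insect cells (0.1 mg protein/mL) in 50 mM Tris-HCl pH 7.5, 8 mM MgCl2, alamethicin, 2% DMSO. T-5224 at 1–50 μM with 2 mM UDPGA for 60 min at 37°C. HPLC with UV at 290 nm. Triplicates fitted to a substrate-inhibition model. kcat uses UGT content quantified by immunoblot against recombinant UGT1A1/UGT2B4 standards.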

The next data set addresses Cytochrome P450 2E1 (Homo sapiens, UniProt P05181). Description: Drug metabolism assessed as human CYP2E1-mediated metabolite formation at 2 uM after 30 mins by HPLC method. Particulars: recombinant enzyme, 0.5 h. Format: ADME. Summed up: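 Each recombinant human P450 was used at 50 pmol/mL with an NADPH-generating system and 2 μM 14C-T-5224 (0.5% DMSO final). Buffer was 100 mM Tris-HCl pH 7.5, except 100 mM potassium phosphate pH 7.4 for CYP2A6 and CYP2C9*1. Incubation ran 30 min at 37°C and was stopped with acetonitrile/methanol. Radioactive metabolite peaks were detected by C18 HPLC.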

For data set [4], the target named is T2, UDP-glucuronosyltransferase 1A1 (Homo sapiens, UniProt P22309).
T2 sequence (P22309 whole entry): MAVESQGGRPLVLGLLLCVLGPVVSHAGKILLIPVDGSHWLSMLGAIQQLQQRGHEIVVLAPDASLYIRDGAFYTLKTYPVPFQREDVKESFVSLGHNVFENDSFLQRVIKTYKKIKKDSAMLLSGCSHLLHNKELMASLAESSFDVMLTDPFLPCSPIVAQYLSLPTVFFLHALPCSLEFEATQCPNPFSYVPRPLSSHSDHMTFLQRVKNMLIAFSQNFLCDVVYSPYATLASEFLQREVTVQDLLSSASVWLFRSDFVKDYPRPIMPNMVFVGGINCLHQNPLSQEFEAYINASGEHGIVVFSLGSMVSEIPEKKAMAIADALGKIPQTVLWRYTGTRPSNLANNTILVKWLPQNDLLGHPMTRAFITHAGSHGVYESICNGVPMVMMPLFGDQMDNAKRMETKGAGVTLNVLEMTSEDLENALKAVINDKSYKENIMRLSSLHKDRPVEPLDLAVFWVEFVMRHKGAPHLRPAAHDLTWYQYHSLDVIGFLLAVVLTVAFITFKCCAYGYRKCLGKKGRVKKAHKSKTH
Description: Drug metabolism assessed as human UGT1A1-mediated T-5224 acyl O-glucuronide formation at 5 to 50 uM after 60 mins in presence of UDP-glucuronic acid by HPLC method. The following applies: recombinant enzyme, 1 h. Format: ADME.

Data set [5] concerns Liver microsome. Nature of the data set: Drug metabolism in pooled human liver microsomes assessed as T-5224 acyl O-glucuronide formation in presence of UDPGA by LC-MS/MS method. Format: ADME.
For data set [6], the target named is T2, UDP-glucuronosyltransferase 1A1. Description: Drug metabolism assessed as human UGT1A1-mediated T-5224 hydroxyl O-glucuronide formation at 10 uM […] in presence of beta-estradiol by HPLC method. Format: ADME. The following applies: recombinant enzyme. Summed up: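 Pooled human liver microsomes or recombinant UGT1A1 were incubated with 10 μM T-5224, 2 mM UDPGA and β-estradiol at 0–500 μM (2% DMSO), in Tris-HCl/MgCl2/alamethicin buffer. Incubation was 10 min (liver microsomes) or 60 min (UGT1A1) at 37°C. G2/G3 were read by HPLC at 290 nm, as mean ± SD, n = 3.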

For data set [7] the target is unchanged. Description: Substrate inhibition of human UGT1A1-mediated T-5224 acyl O-glucuronide formation after 10 to 60 mins in presence of UDP-glucuronic acid by HPLC method. Format: ADME. Summed up: as §1

Chain of Cytochrome P450 2E1 (P05181 whole entry): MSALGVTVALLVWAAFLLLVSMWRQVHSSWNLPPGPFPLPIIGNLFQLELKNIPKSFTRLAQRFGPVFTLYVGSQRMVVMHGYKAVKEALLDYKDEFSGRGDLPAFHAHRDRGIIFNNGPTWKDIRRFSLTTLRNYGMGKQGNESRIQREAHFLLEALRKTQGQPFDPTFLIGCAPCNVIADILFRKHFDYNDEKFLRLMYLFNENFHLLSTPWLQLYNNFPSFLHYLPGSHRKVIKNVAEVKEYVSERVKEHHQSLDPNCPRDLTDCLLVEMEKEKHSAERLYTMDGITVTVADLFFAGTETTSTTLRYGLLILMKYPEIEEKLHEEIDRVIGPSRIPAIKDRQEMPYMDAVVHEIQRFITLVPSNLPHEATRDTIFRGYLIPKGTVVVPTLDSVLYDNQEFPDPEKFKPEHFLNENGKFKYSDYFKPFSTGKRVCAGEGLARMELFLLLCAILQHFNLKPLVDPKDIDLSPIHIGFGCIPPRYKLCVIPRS

For orientation: Km means the substrate concentration at which the rate is half of its maximum. As to `O=C(O)CCc1cc(C(=O)c2ccc(OC3CCCC3)cc2O)ccc1OCc1ccc2c(O)noc2c1`, the Drug metabolism entry in the data set with Liver microsome [1] is recorded as “metabolite_detected”; on Cytochrome P450 2E1 it was “metabolite_not_detected”; in data set [4], “metabolite_detected”; in the data set with Liver microsome [5], “metabolite_detected”; in data set [6] it was “metabolite_detected”. In addition, in data set [2], the Km stood at 5.88 µM. Further, the Ki in data set [3] stood at 2550 nM; in data set [7], 1540 nM.
